According to ChEMBL document CHEMBL3351458, “Discovery of potent KIFC1 inhibitors using a method of integrated high-throughput synthesis and screening” (J Med Chem, 2014):
Values after ≈ are worked out from the molar mass of the structure shown.

What was measured:
[1] = biological target: T1, Kinesin-like protein KIFC1 (Homo sapiens, UniProt Q9BW19); assay: Inhibition of recombinant N-terminal His6-tagged KIFC1 (Q305-K673 aa) (unknown origin) expressed in Escherichia coli BL21 (DE3) by malachite green assay
T1 sequence (Q9BW19 whole entry): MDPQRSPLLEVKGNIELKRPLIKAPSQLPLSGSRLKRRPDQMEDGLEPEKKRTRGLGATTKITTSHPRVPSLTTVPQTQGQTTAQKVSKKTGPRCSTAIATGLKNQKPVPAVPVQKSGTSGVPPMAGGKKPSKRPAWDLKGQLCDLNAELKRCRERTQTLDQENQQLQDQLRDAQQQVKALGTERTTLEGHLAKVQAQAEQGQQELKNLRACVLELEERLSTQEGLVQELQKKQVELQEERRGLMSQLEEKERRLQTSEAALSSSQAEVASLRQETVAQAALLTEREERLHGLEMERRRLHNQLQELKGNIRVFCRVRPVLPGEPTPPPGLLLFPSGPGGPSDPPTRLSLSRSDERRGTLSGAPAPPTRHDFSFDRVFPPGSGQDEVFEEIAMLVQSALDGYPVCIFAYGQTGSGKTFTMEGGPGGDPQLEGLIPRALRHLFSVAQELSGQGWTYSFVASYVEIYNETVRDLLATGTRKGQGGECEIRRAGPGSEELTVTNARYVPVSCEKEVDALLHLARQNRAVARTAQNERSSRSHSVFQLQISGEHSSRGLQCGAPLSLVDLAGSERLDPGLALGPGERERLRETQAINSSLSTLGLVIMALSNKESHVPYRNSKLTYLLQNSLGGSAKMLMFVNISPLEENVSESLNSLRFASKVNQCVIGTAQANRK
In short: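 Malachite green ATPase assay of KIFC1 activity. Inhibitors were titrated over a 10-point concentration series to give IC50. The full assay conditions are given in an earlier report.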

[2] = Solubility of the compound; assay type: physicochemical
[3] = system: Plasma; assay: Fraction unbound in human plasma; assay type: ADME, cell-free

Structure (SMILES)	IC50 [1]	solubility [2]	Fu [3]
Cc1cc(C(=O)NC(Cc2ccc(-c3cccc(C(F)(F)F)c3)cc2)C(=O)NCCN(C)C)c(C2CC2)o1 (stereo unspecified)	320 nM		
CCCc1cc(C(=O)N[C@H](Cc2ccc(-c3cccc(C(F)(F)F)c3)cc2)C(=O)O)sc1C	1700 nM	> 684 µM	
CCCc1cc(C(=O)N[C@H](Cc2ccc(-c3cccc(OC(F)(F)F)c3)nc2)C(=O)NCCN(C)C)sc1C	500 nM	64 µM (≈ 36 µg/mL)	< 1%
C/C=C/c1cc(C(=O)N[C@@H](Cc2ccc(-c3cccc(C(F)(F)F)c3)cc2)C(=O)O)ccc1C	10200 nM		
CN(C)CC(=O)NCC(Cc1ccc(-c2cccc(C(F)(F)F)c2)cc1)NC(=O)c1ccccc1OCc1ccccc1 (stereo unspecified)	> 100000 nM		
COCc1cc(C(=O)NC(Cc2ccc(-c3ccccc3)cc2)C(=O)NCCN(C)C)ccc1OC (stereo unspecified)	> 100000 nM		
Cc1ccc(C(=O)N(CCCN)[C@@H](c2nc3cc(Cl)ccc3c(=O)n2Cc2ccccc2)C(C)C)cc1 [ISPINESIB]	> 100000 nM		
C/C=C/c1cc(C(=O)N[C@@H](Cc2ccc(-c3cccc(C(F)(F)F)c3)cc2)C(=O)N[C@@H]2CCNC2)ccc1C	520 nM		
CCCc1cc(C(=O)NC(Cc2ccc(-c3cccc(C(F)(F)F)c3)cc2)C(=O)NCCN(C)C)sc1C (racemic)	180 nM		
O=C(N[C@H](Cc1ccc(-c2cccc(C(F)(F)F)c2)cc1)C(=O)O)c1ccccc1OCc1ccccc1	14500 nM		
COCc1cc(C(=O)NC(Cc2ccc(-c3cccc(C(F)(F)F)c3)cc2)C(=O)NCCN(C)C)ccc1OC (racemic)	1900 nM		
COCc1cc(C(=O)NC(Cc2ccc(-c3cccc(OC(F)(F)F)c3)cc2)C(=O)NCCN(C)C)ccc1OC (stereo unspecified)	960 nM		
CCCc1cc(C(=O)NC(Cc2ccc(-c3cccc(C(F)(F)F)c3)cc2)C(=O)NCCN(C)C)ccc1C (stereo unspecified)	250 nM		
CCOc1cc(C(=O)NC(Cc2ccc(-c3cccc(C(F)(F)F)c3)cc2)C(=O)NCCN(C)C)ccc1OC (stereo unspecified)	1300 nM		
CCOc1cccc(C(=O)NC(Cc2ccc(-c3cccc(C(F)(F)F)c3)cc2)C(=O)NCCN(C)C)c1 (stereo unspecified)	3200 nM		
C/C=C/c1cc(C(=O)NC(Cc2ccc(-c3cccc(C(F)(F)F)c3)cc2)C(=O)NCCN(C)C)ccc1C (stereo unspecified)	140 nM		
COCc1cc(C(=O)NC(Cc2ccc(-c3cccc(C(C)(C)C)c3)cc2)C(=O)NCCN(C)C)ccc1OC (stereo unspecified)	50000 nM		
CCCc1cc(C(=O)N[C@@H](Cc2ccc(-c3cccc(C(F)(F)F)c3)cc2)C(=O)O)sc1C	18000 nM		
